In brackets after ≈: the same amount, converted by molar mass.
What was measured:
[1] = biological target: UDP-glucuronosyltransferase 1A4 (Homo sapiens, UniProt P22310); experiment: Drug metabolism assessed as human UGT1A4-mediated metabolism by measuring intrinsic clearance; format: ADME; conditions: recombinant enzyme
[2] = Half life in mouse liver S9 fraction; format: ADME, subcellular
Summary of the method: (§1)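 Metabolic stability of the dihydrodiols measured in vitro with mouse and human liver S9 fractions and with mouse and human hepatocytes; half-life from substrate depletion.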

[3] = Kinetic aqueous solubility of the compound; format: physicochemical; conditions: buffer; read-out: Kinetic_solubility
[4] = Retention time in beta-naphthoflavone/phenobarbital-induced rat liver S9 fraction at 100 ug/ml in presence of NADPH by LC-MS/MS analysis; format: ADME, subcellular
[5] = biological target: UGT1A3 (Homo sapiens, UniProt P35503); experiment: Inhibition of human UGT1A3 assessed as residual enzyme activity at 10 uM relative to control; format: ADME; conditions: read-out: Activity
Sequence of UGT1A3 (P35503 whole entry): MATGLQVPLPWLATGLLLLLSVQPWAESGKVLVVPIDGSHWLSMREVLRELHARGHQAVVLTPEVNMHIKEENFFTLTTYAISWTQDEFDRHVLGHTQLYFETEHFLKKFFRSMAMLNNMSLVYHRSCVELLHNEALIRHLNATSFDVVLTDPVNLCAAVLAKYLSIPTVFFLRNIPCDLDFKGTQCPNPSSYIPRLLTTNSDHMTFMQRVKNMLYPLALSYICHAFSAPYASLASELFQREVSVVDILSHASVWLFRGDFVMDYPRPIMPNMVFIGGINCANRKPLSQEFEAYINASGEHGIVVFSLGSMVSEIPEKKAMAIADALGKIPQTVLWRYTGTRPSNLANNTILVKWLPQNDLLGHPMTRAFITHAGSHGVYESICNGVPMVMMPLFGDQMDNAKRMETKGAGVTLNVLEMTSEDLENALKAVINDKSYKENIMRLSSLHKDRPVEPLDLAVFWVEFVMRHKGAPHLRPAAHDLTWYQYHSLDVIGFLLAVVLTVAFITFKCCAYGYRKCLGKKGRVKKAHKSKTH

[6] = Intrinsic clearance in mouse hepatocytes; format: ADME, cell-based, Hepatocyte
[7] = biological target: UGT1A4 (Homo sapiens, UniProt P22310); experiment: Inhibition of human UGT1A4 assessed as residual enzyme activity at 10 uM relative to control; format: ADME; conditions: read-out: Activity
Sequence of UGT1A4 (P22310 whole entry): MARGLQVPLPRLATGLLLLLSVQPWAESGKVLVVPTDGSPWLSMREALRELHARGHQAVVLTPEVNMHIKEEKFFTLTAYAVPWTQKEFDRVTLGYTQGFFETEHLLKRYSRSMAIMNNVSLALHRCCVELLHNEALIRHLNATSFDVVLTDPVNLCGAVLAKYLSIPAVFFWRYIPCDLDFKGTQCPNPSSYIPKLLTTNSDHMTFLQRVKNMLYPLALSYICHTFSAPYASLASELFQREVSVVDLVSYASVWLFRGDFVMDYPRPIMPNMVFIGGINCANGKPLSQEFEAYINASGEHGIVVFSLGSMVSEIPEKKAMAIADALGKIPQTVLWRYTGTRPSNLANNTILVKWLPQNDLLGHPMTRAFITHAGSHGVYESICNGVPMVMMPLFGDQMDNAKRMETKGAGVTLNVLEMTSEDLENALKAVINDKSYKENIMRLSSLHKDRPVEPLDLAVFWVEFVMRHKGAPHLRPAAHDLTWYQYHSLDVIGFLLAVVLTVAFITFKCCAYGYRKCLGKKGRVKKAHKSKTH

[8] = Half life in human hepatocytes; format: ADME, cell-based, Hepatocyte; summary of the method: as §1
[9] = Protein binding in human plasma assessed as bound fraction; format: ADME, cell-free; conditions: read-out: PPB (converted)
Summary of the method: (§2)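 Binding measured in 100% plasma; reported as fraction bound.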

[10] = Half life in human liver S9 fraction; format: ADME, subcellular; summary of the method: as §1
[11] = Intrinsic clearance in human hepatocytes; format: ADME, cell-based, Hepatocyte
[12] = biological target: UGT1A9 (Homo sapiens, UniProt O60656); experiment: Inhibition of human UGT1A9 assessed as residual enzyme activity at 10 uM relative to control; format: ADME; conditions: read-out: Activity
Sequence of UGT1A9 (O60656 whole entry): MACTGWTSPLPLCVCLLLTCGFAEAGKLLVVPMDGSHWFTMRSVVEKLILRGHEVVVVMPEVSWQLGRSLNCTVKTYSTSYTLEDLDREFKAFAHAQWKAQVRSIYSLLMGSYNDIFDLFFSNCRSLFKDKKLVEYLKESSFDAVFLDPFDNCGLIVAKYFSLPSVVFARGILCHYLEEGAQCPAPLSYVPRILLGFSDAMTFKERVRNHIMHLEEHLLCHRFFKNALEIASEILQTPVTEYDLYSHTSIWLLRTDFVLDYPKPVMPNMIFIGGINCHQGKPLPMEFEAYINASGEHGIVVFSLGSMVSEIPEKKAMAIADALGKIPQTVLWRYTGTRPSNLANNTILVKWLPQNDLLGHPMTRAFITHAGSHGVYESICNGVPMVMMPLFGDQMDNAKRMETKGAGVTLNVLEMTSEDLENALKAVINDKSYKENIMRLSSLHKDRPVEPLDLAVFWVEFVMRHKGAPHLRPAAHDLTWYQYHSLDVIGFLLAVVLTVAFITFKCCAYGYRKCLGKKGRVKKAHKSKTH

[13] = Protein binding in mouse plasma assessed as bound fraction; format: ADME, cell-free; conditions: read-out: PPB (converted); summary of the method: as §2
[14] = Intrinsic clearance in mouse liver S9 fraction; format: ADME, subcellular; conditions: read-out: CLH
[15] = Retention time in human plasma by LC-MS/MS analysis; format: ADME, cell-free
[16] = test system: UDP-glucuronosyltransferases (UGTs); experiment: Drug metabolism assessed as human UGT-mediated metabolism by measuring intrinsic clearance; format: ADME, protein assay
[17] = Permeability at pH 7.4 by PAMPA; format: ADME; conditions: read-out: permeability
[18] = biological target: Broad substrate specificity ATP-binding cassette transporter ABCG2 (Homo sapiens, UniProt Q9UNQ0); experiment: Inhibition of BCRP (unknown origin); format: ADME
Sequence of Broad substrate specificity ATP-binding cassette transporter ABCG2 (Q9UNQ0 whole entry): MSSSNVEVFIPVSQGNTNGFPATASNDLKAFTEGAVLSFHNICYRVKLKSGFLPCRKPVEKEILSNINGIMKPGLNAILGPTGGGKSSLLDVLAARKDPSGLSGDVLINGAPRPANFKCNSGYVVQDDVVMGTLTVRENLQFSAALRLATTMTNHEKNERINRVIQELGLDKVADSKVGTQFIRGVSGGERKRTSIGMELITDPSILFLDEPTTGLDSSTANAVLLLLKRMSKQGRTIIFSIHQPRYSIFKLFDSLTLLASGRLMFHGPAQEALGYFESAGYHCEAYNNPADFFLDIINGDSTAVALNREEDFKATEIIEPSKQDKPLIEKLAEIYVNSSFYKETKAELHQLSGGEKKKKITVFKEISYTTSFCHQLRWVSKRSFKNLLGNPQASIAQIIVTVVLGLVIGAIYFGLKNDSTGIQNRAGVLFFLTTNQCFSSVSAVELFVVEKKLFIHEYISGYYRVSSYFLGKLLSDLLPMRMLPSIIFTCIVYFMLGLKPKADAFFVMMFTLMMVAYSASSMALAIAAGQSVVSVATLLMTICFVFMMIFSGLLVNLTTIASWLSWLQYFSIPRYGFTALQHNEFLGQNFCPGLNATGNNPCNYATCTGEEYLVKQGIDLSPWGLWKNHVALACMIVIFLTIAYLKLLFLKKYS

[19] = Lipophilicity, logD of the compound at pH 7.4; format: physicochemical; conditions: buffer
[20] = Inhibition of adenosine transporter (unknown origin) at 10 uM; format: ADME; conditions: human
[21] = Intrinsic clearance in human liver S9 fraction; format: ADME, subcellular; conditions: read-out: CLH
[22] = biological target: Solute carrier organic anion transporter family member 1B3 (Homo sapiens, UniProt Q9NPD5); experiment: Inhibition of OATP1B3 (unknown origin); format: ADME
Sequence of Solute carrier organic anion transporter family member 1B3 (Q9NPD5 whole entry): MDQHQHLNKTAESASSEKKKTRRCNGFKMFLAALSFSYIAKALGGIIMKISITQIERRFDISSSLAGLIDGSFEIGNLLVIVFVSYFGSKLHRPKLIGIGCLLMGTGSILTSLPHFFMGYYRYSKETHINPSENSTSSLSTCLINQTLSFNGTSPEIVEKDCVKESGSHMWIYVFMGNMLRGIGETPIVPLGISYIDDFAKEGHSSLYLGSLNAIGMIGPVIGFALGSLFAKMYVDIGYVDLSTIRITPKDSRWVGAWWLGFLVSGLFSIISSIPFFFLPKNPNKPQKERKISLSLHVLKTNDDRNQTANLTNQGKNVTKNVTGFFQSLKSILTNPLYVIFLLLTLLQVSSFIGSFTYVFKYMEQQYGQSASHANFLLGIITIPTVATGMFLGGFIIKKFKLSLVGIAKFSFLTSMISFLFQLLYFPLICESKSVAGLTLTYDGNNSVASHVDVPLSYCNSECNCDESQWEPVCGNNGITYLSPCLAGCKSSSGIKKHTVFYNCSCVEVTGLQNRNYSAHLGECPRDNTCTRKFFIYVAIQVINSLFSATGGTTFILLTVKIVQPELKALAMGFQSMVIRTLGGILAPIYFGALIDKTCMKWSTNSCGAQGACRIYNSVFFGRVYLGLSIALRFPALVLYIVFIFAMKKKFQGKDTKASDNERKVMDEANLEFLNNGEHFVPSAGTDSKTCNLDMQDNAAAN

[23] = Drug level in beta-naphthoflavone/phenobarbital-induced rat liver S9 fraction treated with 100 ug/ml Ezutromid-1 assessed as compound formation in presence of NADPH measured after 4 hrs by UV-Vis spectroscopy; format: ADME, subcellular; conditions: s9, 4 h
[24] = Half life in mouse hepatocytes; format: ADME, cell-based, Hepatocyte; summary of the method: as §1
[25] = biological target: T1, Amine oxidase [flavin-containing] B (Homo sapiens, UniProt P27338); experiment: Inhibition of monoamino oxidase B (unknown origin) at 10 uM
T1 sequence (P27338 whole entry): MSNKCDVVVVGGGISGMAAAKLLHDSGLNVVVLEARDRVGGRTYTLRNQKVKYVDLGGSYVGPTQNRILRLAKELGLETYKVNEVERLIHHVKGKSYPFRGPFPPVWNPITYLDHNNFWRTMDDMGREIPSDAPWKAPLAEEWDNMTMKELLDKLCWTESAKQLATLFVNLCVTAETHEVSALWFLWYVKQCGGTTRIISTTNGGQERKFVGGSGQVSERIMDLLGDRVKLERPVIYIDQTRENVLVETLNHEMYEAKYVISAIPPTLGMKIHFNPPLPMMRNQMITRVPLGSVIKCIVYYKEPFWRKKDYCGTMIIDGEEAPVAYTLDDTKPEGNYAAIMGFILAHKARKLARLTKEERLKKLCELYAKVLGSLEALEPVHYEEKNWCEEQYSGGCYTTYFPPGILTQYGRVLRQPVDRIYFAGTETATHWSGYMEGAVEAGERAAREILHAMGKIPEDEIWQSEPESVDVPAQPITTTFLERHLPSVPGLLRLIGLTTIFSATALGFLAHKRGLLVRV

[26] = biological target: Solute carrier organic anion transporter family member 1B1 (Homo sapiens, UniProt Q9Y6L6); experiment: Inhibition of OATP1B1 (unknown origin); format: ADME
Sequence of Solute carrier organic anion transporter family member 1B1 (Q9Y6L6 whole entry): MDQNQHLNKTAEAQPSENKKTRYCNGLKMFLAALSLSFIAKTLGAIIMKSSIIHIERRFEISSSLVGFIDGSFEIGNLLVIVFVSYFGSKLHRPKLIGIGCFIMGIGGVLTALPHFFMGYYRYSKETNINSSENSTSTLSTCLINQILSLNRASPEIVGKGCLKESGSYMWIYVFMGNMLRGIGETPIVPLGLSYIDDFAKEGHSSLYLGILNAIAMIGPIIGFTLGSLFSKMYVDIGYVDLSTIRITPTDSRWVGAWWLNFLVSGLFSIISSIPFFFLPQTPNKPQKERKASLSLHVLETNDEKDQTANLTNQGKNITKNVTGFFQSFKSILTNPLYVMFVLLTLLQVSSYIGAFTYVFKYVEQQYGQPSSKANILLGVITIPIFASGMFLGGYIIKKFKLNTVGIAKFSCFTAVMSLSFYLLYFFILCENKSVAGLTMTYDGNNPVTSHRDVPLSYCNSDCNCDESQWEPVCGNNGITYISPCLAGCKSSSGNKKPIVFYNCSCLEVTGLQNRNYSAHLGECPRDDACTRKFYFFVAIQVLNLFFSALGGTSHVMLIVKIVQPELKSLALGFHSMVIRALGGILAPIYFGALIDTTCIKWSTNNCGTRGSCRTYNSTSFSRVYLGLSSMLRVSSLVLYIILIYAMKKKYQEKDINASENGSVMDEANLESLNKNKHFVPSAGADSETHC

Sequence of UDP-glucuronosyltransferase 1A4 (P22310 whole entry): as the sequence (P22310 whole entry) above

CL [1]: < 2.9 µL/min/pmol
half-life [2]: 1.87 h
solubility kinetic [3]: 210 µM (≈ 78 µg/mL)
Retention_time [4]: 9 min
activity at 10 µM [5]: 79%
CLH [6]: 5 µL/min/mg
activity at 10 µM [7]: 84%
half-life [8]: 2.37 h
fraction unbound [9]: 0.128
half-life [10]: > 2.3 h
CLH [11]: 5 µL/min/mg
activity at 10 µM [12]: 45%
fraction unbound [13]: 0.077
microsomal CLint [14]: 13 µL/min/mg
Retention_time [15]: 8.9 min
CL [16]: < 5.8 µL/min/pmol
Papp [17]: 34.4 ×10⁻⁶ cm/s
inhibition (INH) [18]: Active
logD [19]: 1.95
inhibition (INH) [20]: Not Active
microsomal CLint [21]: < 10 µL/min/mg
inhibition (INH) [22]: Active
Drug uptake [23]: Metabolite_Detected
half-life [24]: 2.38 h
inhibition (INH) [25]: Not Active
inhibition (INH) [26]: Active
Structure (SMILES): CCS(=O)(=O)c1ccc2oc(-c3ccc4c(c3)[C@@H](O)[C@H](O)C=C4)nc2c1

— ChEMBL document CHEMBL4376826 (J Med Chem, 2020)
